ChEMBL document CHEMBL3227917, “Structure-activity relationships of dimeric Catharanthus alkaloids. 2. Experimental antitumor activities of N-substituted deacetylvinblastine amide (vindesine) sulfates” (J Med Chem, 1979)

Key:
B16 [1] = experiment: Antitumor activity against mouse B16 cells allografted in C57BL/6 mouse assessed as prolongation of host survival at 1.20 mg/kg, ip administered on days 1,5 and 9; assay type: functional; conditions: route intraperitoneal
Summary of the method: (§1)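 B16 melanoma cells (10⁶ inoculum) implanted ip in C57BL/6 mice; groups of 10. Sulfate salts unless noted, given ip on days 1, 5 and 9. Single test. Survival prolongation is expressed as percent versus controls, with survivors counted on day 60. Toxic means deaths of ≥5 of 10 animals before the first control death.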

[2] = Antitumor activity against mouse P1534 cells allografted in DBA2 mouse assessed as tumor growth inhibition at 0.9 mg/kg, ip administered on days 1,5 and 9; assay type: functional; conditions: route intraperitoneal, read-out: TGI
Summary of the method: (§2)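 P1534(J) leukemia implanted sc in DBA2 mice; agent given ip on days 1, 5 and 9 at 1.6, 1.2, 0.9 and 0.6 mg/kg in a single experiment. Activity scored as growth inhibition, –, 0–25%; +, 26–50%; ++, 51–75%; +++, 76–100%.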

P388/VCR [3] = experiment: Antitumor activity against mouse P388/VCR cells allografted in CD2F1 mouse assessed as increase in host lifespan at 1.80 mg/kg, ip administered on days 1, 5 and 9; assay type: functional; conditions: dose 1.8 mg/kg; route intraperitoneal
Summary of the method: (§3)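 Groups of eight male CD2F1 mice, tested at the NCI. Compounds were given as sulfate salts, dosed in mg/kg ip on days 1, 5 and 9. Activity was read as percent increase in lifespan against the leukemia line.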

CHO [4] = experiment: Mitotic arrest in CHO cells assessed as increase in cell accumulation at 0.02 ug/ml; assay type: functional, Cricetulus griseus
Summary of the method: (§4)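 Chinese hamster ovary cells in tissue culture, scored for mitotic arrest as increase in cells in mitotic arrest over control: +++, 40–50%; ++, 15–40%; +, 10–15%; ±, 7–10%; –, 3–7%. Cytotoxicity noted separately.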

P388/S [5] = experiment: Antitumor activity against mouse P388/S cells allografted in CD2F1 mouse assessed as increase in host lifespan at 1.08 mg/kg, ip administered on days 1, 5 and 9; assay type: functional; conditions: route intraperitoneal
Summary of the method: (§5)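 Groups of eight male CD2F1 mice bearing P388 leukemia, run at NCI. Sulfate salts given ip on days 1, 5 and 9. Read-out is percent increase in lifespan.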

P388/VCR [6] = experiment: Antitumor activity against mouse P388/VCR cells allografted in CD2F1 mouse assessed as increase in host lifespan at 0.648 mg/kg, ip administered on days 1, 5 and 9; assay type: functional; conditions: route intraperitoneal; summary of the method: as §5
Mus musculus [7] = experiment: Toxicity in CD2F1 mouse allografted with mouse P388/VCR cells at 3.00 mg/kg, ip administered on days 1, 5 and 9; assay type: organism-based; parameters: dose 3 mg/kg, route intraperitoneal; conditions: in vivo
CHO [8] = experiment: Mitotic arrest in CHO cells assessed as increase in cell accumulation at 0.002 ug/ml; assay type: functional, Cricetulus griseus; summary of the method: as §4
P388/S [9] = experiment: Antitumor activity against mouse P388/S cells allografted in CD2F1 mouse assessed as increase in host lifespan at 0.648 mg/kg, ip administered on days 1, 5 and 9; assay type: functional; conditions: route intraperitoneal; summary of the method: as §5
[10] = Antitumor activity against mouse P388/VCR/I/63 cells allografted in Dublin-CDF1 mouse assessed as day of host death at 1.6 mg/kg, ip administered on days 1, 5 and 9 (reference value: 10 days); assay type: functional; conditions: route intraperitoneal
[11] = Toxicity in iv dosed mouse assessed as lethality; assay type: organism-based; conditions: in vivo
P388/VCR [12] = experiment: Antitumor activity against mouse P388/VCR cells allografted in CD2F1 mouse assessed as increase in host lifespan at 1.08 mg/kg, ip administered on days 1, 5 and 9; assay type: functional; conditions: route intraperitoneal; summary of the method: as §5
[13] = Antitumor activity against mouse Gardner lymphosarcoma allografted in C3H mouse assessed as tumor growth inhibition at 0.30 mg/kg, ip administered daily for 8 to 10 days; assay type: functional; conditions: route intraperitoneal, read-out: TGI
Summary of the method: (§6)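 Gardner lymphosarcoma in C3H mice; sulfate salts unless noted, given ip daily for 8–10 days, treatment starting 8 days after tumor implantation. Tumor growth inhibition scored as –, 0–25%; +, 26–50%; ++, 51–75%; +++, 76–100%; T, lethal to ≥5 of 10 animals per group. Average of one or more tests.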

[14] = Antitumor activity against mouse P388/VCR/I/63 cells allografted in Dublin-CDF1 mouse assessed as increase in host lifespan at 0.7 mg/kg, ip administered on days 1, 5 and 9; assay type: functional; conditions: route intraperitoneal
[15] = Antitumor activity against mouse P388/VCR/I/63 cells allografted in Dublin-CDF1 mouse assessed as day of host death at 0.7 mg/kg, ip administered on days 1, 5 and 9 (reference value: 10 days); assay type: functional; conditions: route intraperitoneal
[16] = Antitumor activity against mouse Gardner lymphosarcoma allografted in C3H mouse assessed as tumor growth inhibition at 0.40 mg/kg, ip administered daily for 8 to 10 days; assay type: functional; conditions: route intraperitoneal, read-out: TGI; summary of the method: as §6
[17] = Antitumor activity against mouse P388/VCR/I/63 cells allografted in Dublin-CDF1 mouse assessed as increase in host lifespan at 1.0 mg/kg, ip administered on days 1, 5 and 9; assay type: functional; conditions: route intraperitoneal
[18] = Antitumor activity against mouse Gardner lymphosarcoma allografted in C3H mouse assessed as tumor growth inhibition at 0.05 mg/kg, ip administered daily for 8 to 10 days; assay type: functional; conditions: route intraperitoneal, read-out: TGI; summary of the method: as §6
P388/VCR [19] = experiment: Antitumor activity against mouse P388/VCR cells allografted in B6D2F1 mouse assessed as increase in host lifespan at 0.60 mg/kg, ip administered on days 1, 5 and 9; assay type: functional; conditions: dose 0.6 mg/kg; route intraperitoneal
Summary of the method: (§7)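 P388/VCR leukemia in groups of 10 B6D2F1 mice, run at Lilly using the cell strain received from NCI. Sulfate salts given ip on days 1, 5 and 9. Read-out is percent increase in lifespan.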

P388/VCR [20] = experiment: Antitumor activity against mouse P388/VCR cells allografted in B6D2F1 mouse assessed as increase in host lifespan at 0.90 mg/kg, ip administered on days 1, 5 and 9; assay type: functional; conditions: dose 0.9 mg/kg; route intraperitoneal; summary of the method: as §7
CHO [21] = experiment: Mitotic arrest in CHO cells assessed as increase in cell accumulation at 0.2 ug/ml; assay type: functional, Cricetulus griseus; summary of the method: as §4
[22] = Antitumor activity against mouse P1534 cells allografted in DBA2 mouse assessed as tumor growth inhibition at 0.6 mg/kg, ip administered on days 1,5 and 9; assay type: functional; conditions: route intraperitoneal, read-out: TGI; summary of the method: as §2
P388/VCR [23] = experiment: Antitumor activity against mouse P388/VCR cells allografted in B6D2F1 mouse assessed as increase in host lifespan at 1.20 mg/kg, ip administered on days 1, 5 and 9; assay type: functional; conditions: dose 1.2 mg/kg; route intraperitoneal; summary of the method: as §7
[24] = Antitumor activity against mouse P388/VCR/I/63 cells allografted in Dublin-CDF1 mouse assessed as increase in host lifespan at 1.6 mg/kg, ip administered on days 1, 5 and 9; assay type: functional; conditions: route intraperitoneal
P388/S [25] = experiment: Antitumor activity against mouse P388/S cells allografted in CD2F1 mouse assessed as increase in host lifespan at 1.80 mg/kg, ip administered on days 1, 5 and 9; assay type: functional; conditions: dose 1.8 mg/kg; route intraperitoneal; summary of the method: as §3
[26] = Antitumor activity against mouse Gardner lymphosarcoma allografted in C3H mouse assessed as tumor growth inhibition at 0.20 mg/kg, ip administered daily for 8 to 10 days; assay type: functional; conditions: route intraperitoneal, read-out: TGI; summary of the method: as §6
B16 [27] = experiment: Antitumor activity against mouse B16 cells allografted in C57BL/6 mouse assessed as prolongation of host survival at 0.60 mg/kg, ip administered on days 1,5 and 9; assay type: functional; conditions: route intraperitoneal; summary of the method: as §1
B16 [28] = experiment: Antitumor activity against mouse B16 cells allografted in C57BL/6 mouse assessed as prolongation of host survival at 0.90 mg/kg, ip administered on days 1,5 and 9; assay type: functional; conditions: route intraperitoneal; summary of the method: as §1
[29] = Antitumor activity against mouse Gardner lymphosarcoma allografted in C3H mouse assessed as tumor growth inhibition at 0.10 mg/kg, ip administered daily for 8 to 10 days; assay type: functional; conditions: route intraperitoneal, read-out: TGI; summary of the method: as §6
[30] = Antitumor activity against mouse P388/VCR/I/63 cells allografted in Dublin-CDF1 mouse assessed as day of host death at 1.0 mg/kg, ip administered on days 1, 5 and 9 (reference value: 10 days); assay type: functional; conditions: route intraperitoneal
[31] = Antitumor activity against mouse P1534 cells allografted in DBA2 mouse assessed as tumor growth inhibition at 1.2 mg/kg, ip administered on days 1,5 and 9; assay type: functional; conditions: route intraperitoneal, read-out: TGI; summary of the method: as §2
Mus musculus [32] = experiment: Toxicity in CD2F1 mouse allografted with mouse P388/S cells at 3.00 mg/kg, ip administered on days 1, 5 and 9; assay type: organism-based; parameters: dose 3 mg/kg, route intraperitoneal; conditions: in vivo
[33] = Antitumor activity against mouse P1534 cells allografted in DBA2 mouse assessed as tumor growth inhibition at 1.6 mg/kg, ip administered on days 1,5 and 9; assay type: functional; conditions: route intraperitoneal, read-out: TGI; summary of the method: as §2
[34] = Antitumor activity against mouse P1534 cells allografted in DBA2 mouse assessed as tumor growth inhibition at 0.25 mg/kg, ip administered daily for 8 to 10 days; assay type: functional; conditions: route intraperitoneal, read-out: TGI
Summary of the method: (§8)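 P1534(J) leukemia implanted sc in DBA2 mice; sulfate salts dosed ip daily for 8–10 days. Growth inhibition scored –, 0–25%; +, 26–50%; ++, 51–75%; +++, 76–100%; T, lethal to ≥5 of 10 animals per group. Average of one or more tests.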

[35] = Antitumor activity against mouse P1534 cells allografted in DBA2 mouse assessed as tumor growth inhibition at 0.20 mg/kg, ip administered daily for 8 to 10 days; assay type: functional; conditions: route intraperitoneal, read-out: TGI; summary of the method: as §8
[36] = Antitumor activity against mouse P1534 cells allografted in DBA2 mouse assessed as tumor growth inhibition at 0.30 mg/kg, ip administered daily for 8 to 10 days; assay type: functional; conditions: route intraperitoneal, read-out: TGI; summary of the method: as §8
[37] = Antitumor activity against mouse P1534 cells allografted in DBA2 mouse assessed as tumor growth inhibition at 0.40 mg/kg, ip administered daily for 8 to 10 days; assay type: functional; conditions: route intraperitoneal, read-out: TGI; summary of the method: as §8

Row | Structure (SMILES) | Activity (P388/VCR [3]) | Activity (CHO [4]) | Activity (P388/S [5]) | Activity (P388/VCR [6]) | Activity (Mus musculus [7]) | Activity (CHO [8]) | Activity (P388/S [9]) | LD50 [11] | Activity (P388/VCR [12]) | Activity (P388/VCR [19]) | Activity (P388/VCR [20]) | Activity (CHO [21]) | Activity (P388/VCR [23]) | Activity (P388/S [25]) | Activity (Mus musculus [32]) | further results
1 | CC[C@]1(O)C[C@H]2CN(CCc3c([nH]c4ccccc34)[C@@](C(=O)OC)(c3cc4c(cc3OC)N(C)[C@H]3[C@@](O)(C(=O)NCCSSCCNC(=O)[C@@]5(O)[C@H](O)[C@]6(CC)C=CCN7CC[C@@]8(c9cc([C@@]%10(C(=O)OC)C[C@@H]%11CN(CCc%12c%10[nH]c%10ccccc%12%10)C[C@](O)(CC)C%11)c(OC)cc9N(C)[C@@H]58)[C@@H]76)[C@H](O)[C@]5(CC)C=CCN6CC[C@]43[C@@H]65)C2)C1.O=S(=O)(O)O | 33% | 10% | 96% | 50% | Toxic | 3% | 129% | 6.9 mg/kg | 46% | 35% | 54% | 15% | 22% | 50% | Toxic | survival at 1.2 mg/kg (B16 [1]): 170%; inhibition in vivo at 0.9 mg/kg [2]: 51%; Activity [10]: 24.5 days; inhibition in vivo at 0.3 mg/kg [13]: 76%; Activity [14]: 85%; Activity [15]: 18.5 days; inhibition in vivo at 0.4 mg/kg [16]: 76%; Activity [17]: 115%; inhibition in vivo at 0.05 mg/kg [18]: 0%; inhibition in vivo at 0.6 mg/kg [22]: 26%; Activity [24]: 145%; inhibition in vivo at 0.2 mg/kg [26]: 51%; survival at 0.6 mg/kg (B16 [27]): 115%; survival at 0.9 mg/kg (B16 [28]): 170%; inhibition in vivo at 0.1 mg/kg [29]: 0%; Activity [30]: 21.5 days; inhibition in vivo at 1.2 mg/kg [31]: 76%; inhibition in vivo at 1.6 mg/kg [33]: 76%
2 | CC[C@]1(O)C[C@@H]2CN(CCc3c([nH]c4ccccc34)[C@@](C(=O)OC)(c3cc4c(cc3OC)N(C)[C@H]3[C@@](O)(C(=O)OC)[C@H](OC(C)=O)[C@]5(CC)C=CCN6CC[C@]43[C@@H]65)C2)C1.O=S(=O)(O)O [VINBLASTINE SULFATE] | 17% | 15% | 96% | 17% | Toxic | 3% | 75% | 10 mg/kg | 12% | 9% | 9% | 40% | 10% | 92% | Toxic | inhibition in vivo at 0.25 mg/kg [34]: 0%; inhibition in vivo at 0.2 mg/kg [35]: 0%; inhibition in vivo at 0.3 mg/kg [36]: 0%; inhibition in vivo at 0.4 mg/kg [37]: 51%
